This is an account of results in ChEMBL document CHEMBL1142379, “Substituted 2-oxo-azepane derivatives are potent, orally active gamma-secretase inhibitors” (Bioorg Med Chem Lett, 2008).

Series [1] has as its target Gamma-secretase. In words: Inhibition of human gamma secretase in HEK293 cells assessed as reduction of amyloid beta level by ELISA. It counts as cell-based. In general terms: An ELISA detects its analyte on a solid surface through an enzyme-linked reagent.
The nature of series [2]: Clearance in mouse microsomes assessed per mg of protein. The class given is ADME, Liver, Microsome. In outline:
(§1)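 Intrinsic clearance in human and mouse liver microsomes, expressed as µl/min/mg protein.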

Series [3] can be described thus: Solubility of the compound. It counts as physicochemical.
Series [4] in a line: Distribution coefficient, log D of the compound. The class given is physicochemical. As to conditions: octanol/water.
The nature of series [5]: Clearance in human microsomes assessed per mg of protein. The class given is ADME, Microsome. In outline:
as §1

Series [6] in a line: Ratio of drug level in brain to plasma in PS2APP transgenic mouse at 20 mg/kg, po after 2 hrs. The class given is ADME, organism-based. Details: dose 20 mg/kg, route oral. As to conditions: read-out: BPR. The procedure, abridged: (§2)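 Single 20 mg/kg oral dose in mice; plasma and brain concentrations taken at 2 h, brain/plasma ratio calculated; N = 3.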
Series [7] deals with Mus musculus. In words: Inhibition of human gamma secretase expressed in PS2APP transgenic mouse at 20 mg/kg, po after 3 days. It counts as functional, organism-based. Also on record: dose 20 mg/kg. In outline: (§3)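 PS2APP transgenic mice (human APP driven by neuron-specific Thy1 promoter) dosed 3 × 20 mg/kg po or ip; γ-secretase inhibition read as accumulation of CTFβ in total brain by Western blot, chemiluminescent band quantified and normalized to an endogenous control protein; reference inhibitor LY411575.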

The test system of series [8] is Mus musculus. Description: Inhibition of human gamma secretase expressed in PS2APP transgenic mouse at 20 mg/kg, ip after 3 days. The class given is functional, organism-based. Also on record: dose 20 mg/kg. The procedure, abridged: as §3
The subject of series [9] is LLC-PK1. Description: Ratio of permeability from basolateral to apical over apical to basolateral side of the pig LLC-PK1 cell transfected with human MDR1 at 1 uM. As to conditions: llc-pk1, 1 µM. The class given is ADME, cell-based, Sus scrofa. In outline: (§4)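 Bidirectional transport across LLC-PK1 monolayers exogenously expressing human MDR1 (P-gp), compound at 1 μM; apical-to-basolateral and reverse permeabilities measured, export ratio derived; run with and without elacridar (5 μM) as transport inhibitor. Passive permeability estimated from experiments with active transport inhibited.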

Series [10] is described as follows: Drug level in PS2APP transgenic mouse brain at 20 mg/kg, po after 2 hrs. It counts as ADME, organism-based. Details: dose 20 mg/kg, route oral. As to conditions: read-out: Drug uptake. In outline:
as §2

Series [11] has as its system MDR1. Description: Permeability from apical to basolateral side of pig LLC-PK1 cell transfected with human MDR1. The class given is ADME, cell-based, Sus scrofa. As to conditions: read-out: permeability. In outline: as §4
The subject of series [12] is LLC-PK1. Description: Ratio of permeability from basolateral to apical over apical to basolateral side of the pig LLC-PK1 cell transfected with human MDR1 at 1 uM in presence of elacridar. It counts as ADME, cell-based, Sus scrofa. As to conditions: llc-pk1, 1 µM. In outline: as §4

Molecules are shown by their SMILES. Activity calls are given as the source filed them. The calls are words filed in the database; no cut-off is given here.

One may read the IC50 as the concentration that inhibits the measured activity by half. With `CC1(C)CCCC(N(Cc2ccc(C(=O)NC3CC3)cc2)S(=O)(=O)c2ccc(Cl)cc2)C(=O)N1` (centres undefined), the IC50 in [1] was more than 20000 nM.

The microsomal CLint is a measure of how fast metabolising enzymes remove a compound, apart from limits set by blood flow. Lower therefore signals greater metabolic stability. Broadly, the solubility is the dissolved amount per volume that the medium holds. High values mean a readily soluble substance, low ones a poorly soluble substance. A word on the logD: it is the decadic logarithm of the distribution of all forms, ionised or not, between an organic phase and buffer at a given pH. Read a high logD as a more lipophilic compound. As to `CC(C)C[C@H](C(N)=O)N(Cc1ccc2c(c1)OCO2)S(=O)(=O)c1ccc(Cl)cc1`, the microsomal CLint amounted to 282 µL/min/mg in [2] and 34 µL/min/mg in [5]. This molecule also gave a solubility in series [3] of less than 1 µg/mL. The molecule also returned a logD in series [4] of more than 3. Further, the 50% inhibitory concentration (IC50) in [1] came to 8 nM.

On to `O=C1NCCCCCC1N(Cc1ccc2c(c1)OCO2)S(=O)(=O)c1ccc(Cl)cc1` (centres undefined), for which the IC50 in [1] is 9000 nM.

Take `O=C(NC1CC1)c1ccc(CN(C2CC(C(F)(F)F)CCNC2=O)S(=O)(=O)c2ccc(Cl)cc2)cc1` (racemic): the results for the microsomal CLint in [2] and in [5] were 39 µL/min/mg and 19 µL/min/mg, respectively. In series [1], the IC50 was determined as 20 nM.

With `CC(C)C[C@H](C(=O)NO)N(Cc1ccc2c(c1)OCO2)S(=O)(=O)c1ccc(Cl)cc1`, the IC50 in series [1] was 2600 nM.

With `CC1(C)CCNC(=O)[C@H](N(Cc2ccc(C(=O)NC3CC3)cc2)S(=O)(=O)c2ccc(Cl)cc2)C1`, the microsomal CLint in series [2] worked out at 655 µL/min/mg; in series [5] it was 36 µL/min/mg. Besides, the IC50 in [1] is 15 nM.

As for `COc1ccc(CN([C@@H]2CC(F)(F)CCNC2=O)S(=O)(=O)c2ccc(Cl)cc2)c(F)c1F`, the intrinsic metabolic clearance (microsomal CLint) in series [2] amounted to 121 µL/min/mg; in series [5], 19 µL/min/mg. Further, the Kp at 2 h in series [6] is less than 0.1.

Turning to `NC(=O)c1ccc(CN([C@@H]2CCCCNC2=O)S(=O)(=O)c2ccc(Cl)cc2)cc1`, the IC50 in series [1] was found to be 80 nM.

Take `CC1(C)CCCNC(=O)C1N(Cc1ccc(C(=O)NC2CC2)cc1)S(=O)(=O)c1ccc(Cl)cc1` (centres undefined): the IC50 in series [1] turned out to be 390 nM.

Turning to `CC1(C)CCNC(=O)C(N(Cc2ccc(C(=O)NC3CC3)cc2)S(=O)(=O)c2ccc(Cl)cc2)C1` (centres undefined), the results for the microsomal CLint in series [2] and in series [5] were 191 µL/min/mg and 45 µL/min/mg, respectively. In [1], the IC50 is 6 nM.

Regarding `CC1(C)CCC(N(Cc2ccc(C(=O)NC3CC3)cc2)S(=O)(=O)c2ccc(Cl)cc2)C(=O)NC1` (centres undefined), the IC50 in series [1] was found to be 3500 nM.

With `COc1ccc(CN(C2CCCCNC2=O)S(=O)(=O)c2ccc(Cl)cc2)cn1` (centres undefined), in series [1], the IC50 came to 900 nM.

`O=C(NC1CC1)c1ccc(CN(C2CCCCNC2=O)S(=O)(=O)c2ccc(Cl)cc2)cc1` (centres undefined): in series [1], the IC50 was determined as 170 nM.

On to `CC(C)(C)C1CCNC(=O)C(N(Cc2ccc(C(=O)NC3CC3)cc2)S(=O)(=O)c2ccc(Cl)cc2)C1` (racemic), for which the microsomal CLint in series [2] came to 110 µL/min/mg; in series [5] it was 93 µL/min/mg. In addition, in series [1], the IC50 was found to be 120 nM.

As to `O=C(NC1CC1)c1ccc(CN([C@@H]2CC(F)(F)CCNC2=O)S(=O)(=O)c2ccc(Cl)cc2)cc1`, the outcome in series [7] and in series [8] was inactive. The microsomal CLint in series [2] worked out at 2.2 µL/min/mg; in [5], 1.9 µL/min/mg. The IC50 in series [1] came to 4 nM.

With `CC(C)C1CCNC(=O)C(N(Cc2ccc(C(=O)NC3CC3)cc2)S(=O)(=O)c2ccc(Cl)cc2)C1` (racemic), the values for the microsomal CLint in series [2] and in series [5] were 203 µL/min/mg and 51 µL/min/mg, respectively. Besides, the IC50 in series [1] came out at 40 nM.

Regarding `COc1ccc(CN([C@@H]2CC(F)(F)CCNC2=O)S(=O)(=O)c2ccc(Cl)cc2)cn1`, the values for the Ratio in [9] and in [12] were 2.2 and 1, respectively. The concentration at 2 h in series [10] was determined as 60 ng/g. Further, in series [7], the outcome was Active. Besides, the microsomal CLint in [2] amounted to 72 µL/min/mg; in [5], 9 µL/min/mg. Further, the Papp A→B in series [11] came to 28 ×10⁻⁶ cm/s. For the same molecule, the Kp at 2 h in series [6] was determined as 0.06. Besides, in [1], the IC50 came out at 30 nM.

As to `O=C(O)CCc1ccc(CN([C@@H]2CCCCNC2=O)S(=O)(=O)c2ccc(Cl)cc2)cc1`, the IC50 in series [1] was 140 nM.

For the molecule `CN(C)C(=O)c1ccc(CN(C2CCCCNC2=O)S(=O)(=O)c2ccc(Cl)cc2)cc1` (centres undefined), the IC50 in [1] stood at 2000 nM.

For the molecule `O=C(NC1CC1)c1ccc(CN([C@@H]2CCC(F)(F)CNC2=O)S(=O)(=O)c2ccc(Cl)cc2)cc1`, the microsomal CLint in series [2] is 5.4 µL/min/mg.

For the molecule `O=C1NCCCC1N(Cc1ccc2c(c1)OCO2)S(=O)(=O)c1ccc(Cl)cc1` (centres undefined), the IC50 in series [1] came to 14000 nM.

On to `COc1ccc(CN(C2CCCCNC2=O)S(=O)(=O)c2ccc(Cl)cc2)c(F)c1` (centres undefined), for which the IC50 in [1] was found to be 150 nM.

As to `O=C1NCCC1N(Cc1ccc2c(c1)OCO2)S(=O)(=O)c1ccc(Cl)cc1` (centres undefined), in series [1], the IC50 was more than 20000 nM.

With `COc1ccc(CN([C@@H]2CC(F)(F)CCNC2=O)S(=O)(=O)c2ccc(Cl)cc2)c(F)c1`, the microsomal CLint in [2] was 105 µL/min/mg; in series [5], 13 µL/min/mg. Moreover, the IC50 in series [1] stood at 20 nM.
